Experimental data: ChEMBL document CHEMBL3259728, “Design, synthesis and biological evaluation of some novel substituted quinazolines as antitumor agents” (2014)

What was measured:
Assay type in all cases: functional
[1] = Growth inhibition of human UACC62 cells at 10 uM after 48 hrs by SRB assay; details: UACC-62, 48 h, read-out: GI
Outline: (§1)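 NCI-60 primary one-dose screen run at the US NCI, with human tumour lines from nine cancer types. Compound added once at 10^-5 M, followed by 48 h incubation. End point was sulforhodamine B protein staining read spectrophotometrically. Result given as percent growth of treated cells against untreated controls, reported as % growth inhibition.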

SK-MEL-28 = assay: Growth inhibition of human SK-MEL-28 cells at 10 uM after 48 hrs by SRB assay; details: SK-MEL-28, 48 h, read-out: GI; outline: as §1
NCI-H522 = assay: Growth inhibition of human NCI-H522 cells at 10 uM after 48 hrs by SRB assay; details: NCI-H522, 48 h, read-out: GI; outline: as §1
COLO 205 = assay: Growth inhibition of human COLO205 cells at 10 uM after 48 hrs by SRB assay; details: COLO 205, 48 h, read-out: GI
Outline: (§2)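 NCI primary one-dose screen. A single concentration of 10^-5 M was added to the cell culture, followed by 48 h incubation and an SRB protein-dye endpoint read spectrophotometrically. Results are growth percentage relative to untreated control cells, reported as % growth inhibition.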

[2] = Growth inhibition of human OVCAR8 cells at 10 uM after 48 hrs by SRB assay; details: OVCAR-8, 48 h, read-out: GI; outline: as §1
[3] = Growth inhibition of human Hs578T cells at 10 uM after 48 hrs by SRB assay; details: Hs-578T, read-out: GI; outline: as §1
KM12 = assay: Growth inhibition of human KM12 cells at 10 uM after 48 hrs by SRB assay; details: KM12, 48 h, read-out: GI; outline: as §1
CCRF-CEM = assay: Growth inhibition of human CCRF-CEM cells at 10 uM after 48 hrs by SRB assay; details: read-out: GI; outline: as §2
[4] = Growth inhibition of human HCT15 cells at 10 uM after 48 hrs by SRB assay; details: HCT-15, 48 h, read-out: GI; outline: as §1
MCF7 = assay: Growth inhibition of human MCF7 cells at 10 uM after 48 hrs by SRB assay; details: MCF7, 48 h, read-out: GI; outline: as §1
MDA-MB-435 = assay: Growth inhibition of human MDA-MB-435 cells at 10 uM after 48 hrs by SRB assay; details: MDA-MB-435, 48 h, read-out: GI; outline: as §1
HCT-116 = assay: Growth inhibition of human HCT116 cells at 10 uM after 48 hrs by SRB assay; details: HCT-116, 48 h, read-out: GI; outline: as §1
DU-145 = assay: Growth inhibition of human DU145 cells at 10 uM after 48 hrs by SRB assay; details: DU-145, 48 h, read-out: GI; outline: as §1
RPMI-8226 = assay: Growth inhibition of human RPMI8226 cells at 10 uM after 48 hrs by SRB assay; details: RPMI-8226, 48 h, read-out: GI; outline: as §1
TK-10 = assay: Growth inhibition of human TK10 cells at 10 uM after 48 hrs by SRB assay; details: TK-10, 48 h, read-out: GI; outline: as §1
SW-620 = assay: Growth inhibition of human SW620 cells at 10 uM after 48 hrs by SRB assay; details: SW-620, 48 h, read-out: GI; outline: as §1
ACHN = assay: Growth inhibition of human ACHN cells at 10 uM after 48 hrs by SRB assay; details: read-out: GI; outline: as §2
HOP-62 = assay: Growth inhibition of human HOP62 cells at 10 uM after 48 hrs by SRB assay; details: HOP-62, 48 h, read-out: GI; outline: as §1
HT-29 = assay: Growth inhibition of human HT-29 cells at 10 uM after 48 hrs by SRB assay; details: HT-29, 48 h, read-out: GI; outline: as §1
CAKI-1 = assay: Growth inhibition of human CAKI-1 cells at 10 uM after 48 hrs by SRB assay; details: CAKI-1, 48 h, read-out: GI; outline: as §2
T47D = assay: Growth inhibition of human T47D cells at 10 uM after 48 hrs by SRB assay; details: read-out: GI; outline: as §1
SNB-75 = assay: Growth inhibition of human SNB75 cells at 10 uM after 48 hrs by SRB assay; details: SNB-75, 48 h, read-out: GI; outline: as §1
[5] = Growth inhibition of human OVCAR3 cells at 10 uM after 48 hrs by SRB assay; details: OVCAR-3, 48 h, read-out: GI; outline: as §1
SN12C = assay: Growth inhibition of human SN12C cells at 10 uM after 48 hrs by SRB assay; details: read-out: GI; outline: as §1
NCI-H23 = assay: Growth inhibition of human NCI-H23 cells at 10 uM after 48 hrs by SRB assay; details: NCI-H23, 48 h, read-out: GI; outline: as §1
786-0 = assay: Growth inhibition of human 786-0 cells at 10 uM after 48 hrs by SRB assay; details: 786-0, 48 h, read-out: GI; outline: as §2
SF-268 = assay: Growth inhibition of human SF268 cells at 10 uM after 48 hrs by SRB assay; details: SF-268, 48 h, read-out: GI; outline: as §1
SK-MEL-2 = assay: Growth inhibition of human SK-MEL-2 cells at 10 uM after 48 hrs by SRB assay; details: SK-MEL-2, 48 h, read-out: GI; outline: as §1
[6] = Growth inhibition of human OVCAR5 cells at 10 uM after 48 hrs by SRB assay; details: OVCAR-5, 48 h, read-out: GI; outline: as §1
A498 = assay: Growth inhibition of human A498 cells at 10 uM after 48 hrs by SRB assay; details: A498, 48 h, read-out: GI; outline: as §2
PC-3 = assay: Growth inhibition of human PC3 cells at 10 uM after 48 hrs by SRB assay; details: PC-3, 48 h, read-out: GI; outline: as §1
U-251 = assay: Growth inhibition of human U251 cells at 10 uM after 48 hrs by SRB assay; details: U-251, 48 h, read-out: GI; outline: as §1
[7] = Growth inhibition of human NCI-ADR-RES cells at 10 uM after 48 hrs by SRB assay; details: read-out: GI; outline: as §1
NCI-H460 = assay: Growth inhibition of human NCI-H460 cells at 10 uM after 48 hrs by SRB assay; details: NCI-H460, 48 h, read-out: GI; outline: as §1
[8] = Growth inhibition of human UO31 cells at 10 uM after 48 hrs by SRB assay; details: UO-31, 48 h, read-out: GI; outline: as §1
Malme-3M = assay: Growth inhibition of human MALME-3M cells at 10 uM after 48 hrs by SRB assay; details: read-out: GI; outline: as §1
M14 = assay: Growth inhibition of human M14 cells at 10 uM after 48 hrs by SRB assay; details: M14, 48 h, read-out: GI; outline: as §1
[9] = Growth inhibition of human BT549 cells at 10 uM after 48 hrs by SRB assay; details: BT-549, 48 h, read-out: GI; outline: as §2

SMILES | inhibition of growth at 10 µM [1] | inhibition of growth at 10 µM (SK-MEL-28) | inhibition of growth at 10 µM (NCI-H522) | inhibition of growth at 10 µM (COLO 205) | inhibition of growth at 10 µM [2] | inhibition of growth at 10 µM [3] | inhibition of growth at 10 µM (KM12) | inhibition of growth at 10 µM (CCRF-CEM) | inhibition of growth at 10 µM [4] | inhibition of growth at 10 µM (MCF7) | inhibition of growth at 10 µM (MDA-MB-435) | inhibition of growth at 10 µM (HCT-116) | inhibition of growth at 10 µM (DU-145) | inhibition of growth at 10 µM (RPMI-8226) | inhibition of growth at 10 µM (TK-10) | inhibition of growth at 10 µM (SW-620) | inhibition of growth at 10 µM (ACHN) | inhibition of growth at 10 µM (HOP-62) | inhibition of growth at 10 µM (HT-29) | inhibition of growth at 10 µM (CAKI-1) | also measured
Cc1ccc(-c2nc3ccc(Cl)cc3c(=O)n2NC(=O)CNN)cc1 | 18% | 23% | 61% | 28% | 23% | 40% | 21% | < 10% | 16% | 22% | < 10% | 46% | 28% | 13% | 61% | 28% | 42% | 83% | 33% | 35% | inhibition of growth at 10 µM (T47D): 52%; inhibition of growth at 10 µM (SNB-75): 25%; inhibition of growth at 10 µM [5]: 45%; inhibition of growth at 10 µM (SN12C): 33%; inhibition of growth at 10 µM (NCI-H23): 13%; inhibition of growth at 10 µM (786-0): 22%; inhibition of growth at 10 µM (SF-268): 28%; inhibition of growth at 10 µM (SK-MEL-2): < 10%; inhibition of growth at 10 µM [6]: 18%; inhibition of growth at 10 µM (A498): 46%; inhibition of growth at 10 µM (PC-3): 33%; inhibition of growth at 10 µM (U-251): 58%; inhibition of growth at 10 µM [7]: 24%; inhibition of growth at 10 µM (NCI-H460): 49%; inhibition of growth at 10 µM [8]: 25%; inhibition of growth at 10 µM (Malme-3M): 14%; inhibition of growth at 10 µM (M14): 17%; inhibition of growth at 10 µM [9]: < 10%
Cc1ccc(-c2nc3ccc(Cl)cc3c(=O)n2/N=C/c2ccccc2)cc1 | 23% | < 10% | 52% | 34% | 73% | 44% | 18% | < 10% | 14% | 20% | 34% | 47% | 27% | 20% | 26% | 23% | 74% | 98% | 17% | 40% | inhibition of growth at 10 µM (T47D): 25%; inhibition of growth at 10 µM (SNB-75): 74%; inhibition of growth at 10 µM [5]: 42%; inhibition of growth at 10 µM (SN12C): 32%; inhibition of growth at 10 µM (NCI-H23): 11%; inhibition of growth at 10 µM (786-0): 30%; inhibition of growth at 10 µM (SF-268): 40%; inhibition of growth at 10 µM (SK-MEL-2): < 10%; inhibition of growth at 10 µM [6]: 18%; inhibition of growth at 10 µM (A498): 16%; inhibition of growth at 10 µM (PC-3): 30%; inhibition of growth at 10 µM (U-251): 88%; inhibition of growth at 10 µM [7]: 30%; inhibition of growth at 10 µM (NCI-H460): 23%; inhibition of growth at 10 µM [8]: 33%; inhibition of growth at 10 µM (Malme-3M): 35%; inhibition of growth at 10 µM (M14): 29%; inhibition of growth at 10 µM [9]: < 10%
